{
  "source": "ChEMBL document CHEMBL1154634",
  "about": "“Tea catechins inhibit hepatocyte growth factor receptor (MET kinase) activity in human colon cancer cells: kinetic and molecular docking studies” (J Med Chem, 2009)",
  "key": {"[1]": {"target": "T1, Hepatocyte growth factor receptor (Homo sapiens, UniProt P08581)", "T1 sequence (P08581 whole entry)": "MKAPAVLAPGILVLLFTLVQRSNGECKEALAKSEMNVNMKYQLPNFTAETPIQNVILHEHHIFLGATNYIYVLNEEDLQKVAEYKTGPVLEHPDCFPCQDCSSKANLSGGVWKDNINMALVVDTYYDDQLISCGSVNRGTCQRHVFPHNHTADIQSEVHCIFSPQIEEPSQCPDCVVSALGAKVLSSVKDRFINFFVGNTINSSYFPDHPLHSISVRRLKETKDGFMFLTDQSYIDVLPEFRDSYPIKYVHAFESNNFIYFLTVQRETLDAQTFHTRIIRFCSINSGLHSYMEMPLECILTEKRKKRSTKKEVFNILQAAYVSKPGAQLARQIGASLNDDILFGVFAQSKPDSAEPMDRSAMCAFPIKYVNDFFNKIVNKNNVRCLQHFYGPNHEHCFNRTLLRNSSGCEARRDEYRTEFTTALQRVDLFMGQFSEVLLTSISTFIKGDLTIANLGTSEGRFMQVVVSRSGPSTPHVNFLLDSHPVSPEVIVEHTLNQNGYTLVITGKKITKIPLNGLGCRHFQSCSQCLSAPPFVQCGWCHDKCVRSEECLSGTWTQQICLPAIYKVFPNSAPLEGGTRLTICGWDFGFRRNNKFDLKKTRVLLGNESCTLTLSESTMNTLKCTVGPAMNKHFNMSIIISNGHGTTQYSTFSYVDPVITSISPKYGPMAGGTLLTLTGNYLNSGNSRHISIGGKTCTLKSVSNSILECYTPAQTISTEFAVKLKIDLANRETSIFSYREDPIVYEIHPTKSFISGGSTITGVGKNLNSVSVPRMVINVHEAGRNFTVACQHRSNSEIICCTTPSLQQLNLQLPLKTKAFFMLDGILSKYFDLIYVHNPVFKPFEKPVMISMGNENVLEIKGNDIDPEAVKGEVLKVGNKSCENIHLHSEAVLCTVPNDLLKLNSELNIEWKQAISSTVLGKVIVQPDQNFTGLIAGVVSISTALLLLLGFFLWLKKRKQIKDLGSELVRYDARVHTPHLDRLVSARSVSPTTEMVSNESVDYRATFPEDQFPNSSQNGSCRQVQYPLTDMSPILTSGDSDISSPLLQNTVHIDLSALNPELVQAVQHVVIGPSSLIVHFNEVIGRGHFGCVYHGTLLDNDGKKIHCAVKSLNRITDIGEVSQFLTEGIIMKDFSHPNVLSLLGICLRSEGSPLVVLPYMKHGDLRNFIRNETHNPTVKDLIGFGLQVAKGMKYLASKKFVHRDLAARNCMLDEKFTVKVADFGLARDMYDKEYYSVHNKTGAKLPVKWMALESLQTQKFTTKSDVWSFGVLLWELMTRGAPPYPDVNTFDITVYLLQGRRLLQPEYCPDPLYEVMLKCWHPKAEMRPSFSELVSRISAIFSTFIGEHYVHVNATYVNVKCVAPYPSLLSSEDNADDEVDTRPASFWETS", "experiment": "Inhibition of hepatocyte growth factor-induced MET phosphorylation in human HCT116 cells at 5 uM after 30 mins by immunoblot", "type": "cell-based", "method_in_brief": "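Whole-cell lysates immunoblotted for phospho-MET and total MET, with β-actin as loading control; densitometry with phospho-MET normalized to total MET.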"}, "[2]": {"target": "T1, Hepatocyte growth factor receptor", "experiment": "Inhibition of MET kinase", "method_in_brief": "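Cell-free MET kinase activity assay run over a range of inhibitor concentrations; IC50 taken as the concentration giving 50% inhibition of kinase activity; data as mean ± SD, n = 3.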"}, "[3]": {"target": "T1, Hepatocyte growth factor receptor", "experiment": "Inhibition of MET kinase by Dixon plot analysis", "method_in_brief": "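MET kinase activity measured at several inhibitor concentrations; Dixon plot (1/V versus [I]) and Cornish-Bowden plot ([S]/V versus [I]) used to assign inhibition type; Ki derived by linear regression of the Dixon plot.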"}, "Homo sapiens": {"tested_on": "Homo sapiens", "experiment": "Plasma concentration in po dosed human", "type": "ADME, organism-based", "settings": "in vivo"}, "Mus musculus": {"tested_on": "Mus musculus", "experiment": "Plasma concentration in po dosed mouse", "type": "ADME, organism-based", "settings": "in vivo"}},
  "note": "Calls of active or inactive are those of the source. The calls are words filed in the database; no cut-off is given here.",
  "data": [
    {"smiles": "O=C(O[C@@H]1Cc2c(O)cc(O)cc2O[C@@H]1c1ccc(O)c(O)c1)c1cc(O)c(O)c(O)c1", "note": "[EPICATECHIN GALLATE]", "values": [
      {"measurement": "inhibition", "setting": "[1]", "result": "Active"},
      {"measurement": "IC50", "setting": "[2]", "result": 10, "unit": "µM"}
    ]},
    {"smiles": "O=C(O[C@@H]1Cc2c(O)cc(O)cc2O[C@@H]1c1cc(O)c(O)c(O)c1)c1cc(O)c(O)c(O)c1", "note": "[EPIGALOCATECHIN GALLATE]", "values": [
      {"measurement": "inhibition", "setting": "[1]", "result": "Active"},
      {"measurement": "IC50", "setting": "[2]", "result": 10, "unit": "µM"},
      {"measurement": "Ki", "setting": "[3]", "result": 3.3, "unit": "µM"},
      {"measurement": "concentration", "setting": "Homo sapiens", "result": 7.5, "unit": "µM"},
      {"measurement": "concentration", "setting": "Mus musculus", "result": 9, "unit": "µM"}
    ]},
    {"smiles": "O=C(O[C@@H]1Cc2c(O)cc(O)cc2O[C@H]1c1cc(O)c(O)c(O)c1)c1cc(O)c(O)c(O)c1", "note": "[GALLOCATECHIN GALLATE]", "values": [
      {"measurement": "inhibition", "setting": "[1]", "result": "Active"},
      {"measurement": "IC50", "setting": "[2]", "result": 10, "unit": "µM"}
    ]},
    {"smiles": "O=C(O)c1cc(O)c(O)c(O)c1", "values": [
      {"measurement": "inhibition", "setting": "[2]", "result": "inactive"}
    ]},
    {"smiles": "Oc1cc(O)c2c(c1)O[C@H](c1ccc(O)c(O)c1)[C@H](O)C2", "values": [
      {"measurement": "inhibition", "setting": "[2]", "result": "inactive"}
    ]},
    {"smiles": "Oc1cc(O)c2c(c1)O[C@H](c1cc(O)c(O)c(O)c1)[C@H](O)C2", "values": [
      {"measurement": "inhibition", "setting": "[2]", "result": "inactive"}
    ]},
    {"smiles": "Oc1cc(O)c2c(c1)O[C@@H](c1ccc(O)c(O)c1)[C@H](O)C2", "values": [
      {"measurement": "inhibition", "setting": "[2]", "result": "inactive"}
    ]}
  ]
}
